Assay results gathered from unrelated publications.
Lines come from different studies, so protocols differ.
Target: Serine/threonine-protein kinase Nek4 (NEK4, Homo sapiens, UniProt P51957)

Structure (SMILES) | effect on | technique | tested at | remaining binding
COc1ccnn2ncc(-c3ccnc(N(C)C)n3)c12 | binding |  | 1 µM | 86%
CC(=O)C1=C(C)N(c2cccc(C(F)(F)F)c2)C(=O)N[C@@H]1c1ccc(C#N)nc1 | cell-free assay | competition with immobilised ligand | 1 µM | 93.9%
Cc1cnc(Nc2ccc(C(=O)N3CCC(N4CCCC4)CC3)cc2)nc1-c1cc2ccccc2s1 | binding | competition with immobilised ligand | 1 µM | 59%
O=C(Nc1c[nH]nc1C(=O)NC1CCNCC1)c1cc(F)cc(F)c1 | binding | competition with immobilised ligand | 1 µM | 91%
O=C(NCCCN1CCOCC1)c1ccc(Nc2ncc(Cl)c(-c3ccc(Cl)s3)n2)cc1 | binding | competition with immobilised ligand | 1 µM | 40%
Cn1nc(C(=O)NCc2ccc(C(=O)O)cc2)cc1-c1ccc2[nH]ccc2c1 | cell-free assay | competition with immobilised ligand | 0.1 µM | 84%
CN(c1nccc(-c2cnn3ncccc23)n1)C1CC1 | binding |  | 1 µM | 100%
CO[C@@H](C)c1c(Nc2ccc([C@H](N(C)C(=O)C3CCS(=O)(=O)CC3)C(F)(F)F)cc2)cnc2cc(Cl)nn12 | cell-free assay | competition with immobilised ligand | 1 µM | 90%
c1cnn2ncc(-c3ccnc(N4CCC45COC5)n3)c2c1 | binding |  | 1 µM | 68%
FC(F)(F)Oc1cccc(-c2cnc3ccc(-c4ccncc4)nn23)c1 | cell-free assay | competition with immobilised ligand | 5 µM | 94%
CNC(=O)[C@@H]1CC[C@@H](n2c(-c3ccc4cnccc4c3)nc3ccc(C(=O)NCc4cccc(C(N)=O)c4)cc32)C1 | binding | competition with immobilised ligand | 1 µM | 100%
O=C(c1ccc(Nc2ncc(Cl)c(-c3cc4ccccc4s3)n2)cc1)N1CCC(N2CCCC2)CC1 | binding | competition with immobilised ligand | 1 µM | 48%
CCN1CCN(Cc2ccc(C(=O)Nc3ccc(C)c(Oc4ccc5c(c4)CC(=O)N5)c3)cc2C(F)(F)F)CC1 | binding | competition with immobilised ligand | 1 µM | 100%
CC1=C(C#N)C(c2ccc3c(c2)c(NC(=O)c2ccccc2C)nn3C)C(C#N)=C(C)N1 | cell-free assay | competition with immobilised ligand | 1 µM | 100%
C[C@H]1CCN(c2nccc(-c3cnn4ncccc34)n2)C1 | binding |  | 1 µM | 81%
COc1cnc(Nc2cccc(S(N)(=O)=O)c2)nc1N1CCN(c2ccccc2)CC1 | binding | competition with immobilised ligand | 1 µM | 95%
CCC(=O)N[C@H]1CC[C@@H](C(=O)N(C)c2ccc(-c3nc4ccccc4o3)cc2)C1 | cell-free assay | competition with immobilised ligand | 1 µM | 99%
N[C@H]1CCN(c2nccc(-c3cnn4ncccc34)n2)C1 | binding |  | 1 µM | 100%
Cc1c[nH]c2nccc(Oc3c(F)cc(Nc4cc(Cl)nc(N)n4)cc3F)c12 | cell-free assay | competition with immobilised ligand | 0.1 µM | 90%
CC1CCCN1c1nccc(-c2cnn3ncccc23)n1 (centres unmarked) | binding |  | 1 µM | 100%
